From ChEMBL document CHEMBL1123946, “Cholecystokinin antagonists. Synthesis and biological evaluation of 4-substituted 4H-[1,2,4]triazolo[4,3-a][1,4]benzodiazepines” (J Med Chem, 1988)

Experiments:
[1] = Displacement of [125I]CCK from Cholecystokinin receptor of guinea pig brain; set-up: species or system Cavia porcellus
In short: (§1)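 Membrane binding: [125I]-CCK-33 to rat pancreas and guinea pig cortex, and [125I]gastrin to guinea pig gastric glands. Values are the means of triplicate determinations.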

Mus musculus [2] = assay: Effective dose for antagonism of CCK-8 inhibition of gastric emptying, 1 hr after oral administration; type: functional; conditions: Stomach
In short: (§2)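 Mice were dosed orally in 0.5% methylcellulose vehicle (N ≥ 10/dose), 1 h, 4 h or 5 h before CCK-8 (80 μg/kg, sc). CCK-8 was given 5 min before a charcoal meal, and gastric emptying was then scored. ED50 is the dose protecting 50% of mice, from regression over at least three dose levels.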

[3] = molecular target: T1, Cholecystokinin receptor type A (Rattus norvegicus, UniProt P30551); assay: Displacement of [125I]CCK from Cholecystokinin receptor of rat pancreas; in short: as §1
T1 sequence (P30551 whole entry): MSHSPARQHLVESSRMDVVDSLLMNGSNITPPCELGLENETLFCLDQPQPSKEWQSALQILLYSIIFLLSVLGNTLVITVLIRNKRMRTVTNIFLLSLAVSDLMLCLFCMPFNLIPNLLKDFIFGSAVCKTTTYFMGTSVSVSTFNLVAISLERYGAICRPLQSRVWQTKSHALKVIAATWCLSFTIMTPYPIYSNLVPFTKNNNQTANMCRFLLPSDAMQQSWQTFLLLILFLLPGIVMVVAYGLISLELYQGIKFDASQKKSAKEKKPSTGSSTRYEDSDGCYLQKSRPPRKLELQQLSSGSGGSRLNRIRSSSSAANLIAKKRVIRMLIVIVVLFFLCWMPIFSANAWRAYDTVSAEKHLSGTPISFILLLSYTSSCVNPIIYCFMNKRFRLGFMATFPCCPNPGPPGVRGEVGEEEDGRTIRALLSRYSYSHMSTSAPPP

Mus musculus [4] = assay: Effective dose for antagonism of CCK-8 inhibition of gastric emptying, 5 hr after oral administration; type: functional; conditions: Stomach; in short: as §2
[5] = Displacement of [125I]gastrin from guinea pig gastric glands
Mus musculus [6] = assay: Effective dose for antagonism of CCK-8 inhibition of gastric emptying, 4 hr after oral administration; type: functional; conditions: Stomach; in short: as §2

SMILES | IC50 [1] [µM] | ED50 (Mus musculus [2]) [mg/kg] | further results
Cc1nnc2n1-c1ccccc1C(c1ccccc1)=NC2NC(=O)Nc1ccc(Cl)cc1 (stereo not drawn) | 0.12 | – | –
O=C(NC1N=C(c2ccccc2F)c2ccccc2-n2cnnc21)c1ccc(Cl)cc1 (stereo not drawn) | 9.3 | 0.12 | –
Fc1ccccc1C1=N[C@H](Cc2c[nH]c3ccccc23)c2nncn2-c2ccccc21 | ~100 | – | –
CN(C)Cc1nnc2n1-c1ccccc1C(c1ccccc1F)=N[C@@H]2Cc1c[nH]c2ccccc12 | ~100 | – | –
O=C(NC1N=C(c2ccccc2F)c2ccccc2-n2cnnc21)OCc1ccccc1 (stereo not drawn) | 8 | – | –
Fc1ccccc1C1=N[C@H](Cc2c[nH]c3ccccc23)c2nnc(-c3ccccc3)n2-c2ccccc21 | ~100 | – | –
O=C(NC1N=C(c2ccccc2)c2ccccc2-n2cnnc21)OCc1ccccc1 (stereo not drawn) | 7.7 | – | IC50 [3]: 0.1 µM
O=C(NC1N=C(c2ccccc2F)c2ccccc2-n2cnnc21)c1cc2ccccc2[nH]1 (stereo not drawn) | 0.053 | 0.02 | ED50 (Mus musculus [4]): 0.12 mg/kg
Fc1ccccc1C1=N[C@H](Cc2c[nH]c3ccccc23)c2nnc(C(Cl)(Cl)Cl)n2-c2ccccc21 | > 100 | – | –
Cc1nnc2n1-c1ccccc1C(c1ccccc1F)=N[C@@H]2Cc1c[nH]c2ccccc12 | 39 | 76 | ED50 (Mus musculus [4]): 200 mg/kg; IC50 [5]: 12 µM
O=C(Nc1ccc(Cl)cc1)NC1N=C(c2ccccc2)c2ccccc2-n2cnnc21 (stereo not drawn) | 0.48 | – | –
Cc1nnc2n1-c1ccccc1C(c1ccccc1F)=NC2NC(=O)c1cc2ccccc2[nH]1 (stereo not drawn) | 0.008 | 0.05 | IC50 [3]: 0.0002 µM; ED50 (Mus musculus [6]): 0.13 mg/kg
Cc1nnc2n1-c1ccc(Cl)cc1C(c1ccccc1)=NC2 [ALPRAZOLAM] | > 100 | – | IC50 [3]: 64 µM
CN1C(=O)[C@@H](NC(=O)c2cc3ccccc3[nH]2)N=C(c2ccccc2)c2ccccc21 [DEVAZEPIDE] | – | 0.04 | ED50 (Mus musculus [4]): 0.06 mg/kg
Cc1nnc2n1-c1ccc(Cl)cc1C(c1ccccc1Cl)=NC2 [TRIAZOLAM] | > 100 | – | IC50 [3]: 39 µM
